Source: PubChem (Sanford-Burnham Center for Chemical Genomics)
In the library only some 1.5% were active in any assay of this set; here they are far more common.
EBI2 block = EBI2 (human) antagonism; 360,000 compounds, 0.81% hits; EBI2 beta-arrestin recruitment, luminescence, 7a,25-OHC stimulated; AID 651636; inhibition, % at 5 µM; in the data active means inhibition above about 38%;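 further: enzyme fragment complementation signal reports receptor beta-arrestin coupling in cells; 0% = agonist plus DMSO wells and 100% = wells without agonist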
CXCR6 block = CXCR6 (human) receptor inhibition; O00574; CHO-K1 PathHunter CXCR6 beta-arrestin, luminescence; inhibition, % at 20 µM; 360,000 compounds, 0.36% hits; AID 602244; in the data active means inhibition above about 34%, passing the limit was not always enough;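 further: antagonist mode with CXCL16 agonist at 10 nM final; 0% = 10 nM CXCL16 with DMSO and 100% = unstimulated wells without agonist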
CCR6 antag = antagonists of human CCR6 receptor; P51684; CHO-K1 CCR6 PathHunter beta-arrestin, luminescence, CCL20-stimulated; inhibition, % at 20 µM; 340,000 compounds, 0.49% hits; AID 493098;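 active means compounds whose inhibition of the agonist-driven luminescence signal at 20 µM reaches about 50%, limit read from the data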;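 further: cells stimulated with CCL20 at 14 nM final; plate controls were DMSO with CCL20 for no effect and DMSO without agonist for full effect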
Target sequence (P51684 whole entry, looked up): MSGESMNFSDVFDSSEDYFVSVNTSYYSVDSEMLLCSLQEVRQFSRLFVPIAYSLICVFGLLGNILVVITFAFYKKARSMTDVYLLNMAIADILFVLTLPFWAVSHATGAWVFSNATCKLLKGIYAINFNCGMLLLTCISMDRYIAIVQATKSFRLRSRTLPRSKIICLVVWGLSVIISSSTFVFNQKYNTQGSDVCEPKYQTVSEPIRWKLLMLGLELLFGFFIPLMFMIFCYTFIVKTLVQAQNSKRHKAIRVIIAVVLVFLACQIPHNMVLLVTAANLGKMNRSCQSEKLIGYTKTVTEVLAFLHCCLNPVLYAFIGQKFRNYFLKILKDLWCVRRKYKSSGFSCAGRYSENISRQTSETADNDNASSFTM
APJ ag = APJ receptor agonism; 330,000 compounds, 0.11% hits; P35414; CHO-K1 APJ PathHunter beta-arrestin, luminescence; 0% DMSO wells, 100% apelin; activation, % at 20 µM;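 active means activation more than six SD over the plate average, tested at 20 µM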;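 further: 0% = DMSO alone and 100% = apelin-13 at 10 nM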
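Material: CHO-K1 APJ beta-arrestin complementation cell line; Input: cell density 1000 per well; Incubation: compound stimulation 90 min at 25 °C, detection 60 min; Signal: luminescence from split beta-galactosidase complementation, Galacton Star/Emerald II substrate; Controls: DMSO-only wells as negative, 10 nM Apelin-13 as positive control.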
APJ antagonist = blocks the human apelin receptor APJ; P35414; CHO-K1 APJ beta-arrestin complementation, luminescence; inhibition, % at 20 µM; 330,000 compounds, 0.32% hits; AID 2521;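 active means inhibition above about 40% at 20 µM, limit read from the data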;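 further: cells challenged with 10 nM apelin-13 agonist together with compound; plate controls were apelin-13 plus DMSO wells for no effect and DMSO wells lacking apelin-13 for full effect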
EBI2 antag conf = confirmation of human EBI2 receptor antagonists; inhibition, % at 5 µM; 2,400 compounds, 29% hits; EBI2 beta-arrestin luminescence, 7a,25-OHC antagonism; shares compounds with EBI2 block;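 active means inhibition of at least 50%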
EBI2 ag = activates EBI2, counter-screen for EBI2 antagonists | shares compounds with EBI2 block | EBI2-expressing cells, agonist mode, luminescence, 60 min; 0% vehicle, 100% 7α,25-dihydroxycholesterol control | activation, % at 5 µM | 2,400 tested, under 10 active;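 active means activation of at least 50%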
bGal cs = beta-galactosidase inhibition counter-screen; shares compounds with EBI2 block; purified beta-galactosidase, luminescent Galacton Star, 15 min; inhibition, % at 5 µM; 2,400 compounds, 1% hits; AID 652176;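 active means replicate-average signal at least 3 plate SD below neutral wells, shown as high inhibition, flagging enzyme-inhibiting false positives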;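 further: 0% = DMSO wells with enzyme and 100% = wells lacking enzyme; higher means stronger loss of beta-gal luminescence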
Numbers without * were called inactive; ! = a repeat was not active.

For O=C(c1csc2ccccc12)N1CCN(c2ccc(Cl)c(Cl)c2)CC1 the results were EBI2 block 38, CXCR6 block -4, CCR6 antag 13, APJ ag 2 and APJ antagonist 16.
`CCOC(=O)C1CCN(C(=O)c2cc3c(ccc4ccccc43)o2)CC1` gave EBI2 block 78*, CXCR6 block -5, CCR6 antag 35, APJ ag -5, APJ antagonist 13, EBI2 antag conf 64*, EBI2 ag -1 and bGal cs -11.
O=C1CC(c2ccccc2)CC(O)=C1C=NCCN1CCN(C(=O)Nc2ccccc2)CC1 (stereo not drawn) was read as EBI2 block 2, CXCR6 block 1, CCR6 antag 7, APJ ag -1 and APJ antagonist -7.
`C[C@@H](C(=O)Nc1ccc2ccccc2c1)[C@@H]1C[C@@]1(C)[C@@H](NC(=O)c1cnccn1)c1ccccc1` gave EBI2 block 75*, CXCR6 block 7, CCR6 antag 17, APJ ag -6, APJ antagonist 9, EBI2 antag conf 42, EBI2 ag -2 and bGal cs -13.
Screening CCc1nc2ccc(C(=O)N3CCN(c4cccc(OC)c4)CC3)cc2nc1CC returned EBI2 block -3, CXCR6 block 5, CCR6 antag 14, APJ ag -4 and APJ antagonist 10.
CC1CCC(N2CCN(c3ccc([N+](=O)[O-])cc3)CC2)CC1 (stereo not drawn) was read as EBI2 block -1, CXCR6 block -6, CCR6 antag 8, APJ ag -4 and APJ antagonist -25.
For CC(NCCS(=O)(=O)c1ccc(Cl)cc1)c1cccc(Cl)c1 (stereo not drawn) the results were EBI2 block 74*, CXCR6 block 4, CCR6 antag 11, APJ ag 2, APJ antagonist 20, EBI2 antag conf 38, EBI2 ag 0 and bGal cs 4.
CN(C)CCOC1c2ccccc2CSc2ccccc21 (stereo not drawn) was read as EBI2 block 12, CXCR6 block 5, CCR6 antag 8, APJ ag 1 and APJ antagonist 15.
COc1cccc(-c2csc(N3CCN(C(=O)Nc4ccc(Cl)cc4)CC3)n2)c1 was read as EBI2 block 42*, CXCR6 block -18, CCR6 antag -12, APJ ag -1, APJ antagonist -2, EBI2 antag conf 22, EBI2 ag -1 and bGal cs 2.
`Cc1ccc(Nc2ccc([N+](=O)[O-])ccc2=O)cc1` gave EBI2 block 35, CXCR6 block 0, CCR6 antag 6, APJ ag 9 and APJ antagonist -9.
COc1ccc(OC)c(-c2csc(N(Cc3ccco3)C(=O)c3cccs3)n2)c1 was read as EBI2 block 26, CXCR6 block 16, CCR6 antag 10, APJ ag -4 and APJ antagonist 4.
`CCc1ccc(/C=C2\SC(N3CCCC3)=NC2=O)cc1` gave EBI2 block 73*, CXCR6 block 5, CCR6 antag 1, APJ ag -3, APJ antagonist -13, EBI2 antag conf 40, EBI2 ag 1 and bGal cs 9.
CN1CCN(C(=O)C2=C[C@H](c3coc4ccccc4c3=O)C[C@H](OCc3ccc(CO)cc3)O2)CC1 was read as EBI2 block 6, CXCR6 block 1, CCR6 antag 3, APJ ag -4 and APJ antagonist 10.
CN(C(=O)c1cccnc1)c1nnc(-c2cccnc2)s1 was read as EBI2 block -7, CXCR6 block -7, CCR6 antag 1, APJ ag 0 and APJ antagonist 6.
CCOC(=O)N1CCN(C(=O)/C=C/c2ccc([N+](=O)[O-])cc2)CC1 was read as EBI2 block 80*, CXCR6 block -6, CCR6 antag -6, APJ ag 1, APJ antagonist 17, EBI2 antag conf 58*, EBI2 ag 0 and bGal cs 7.
For N#Cc1nc(-c2ccc(OCc3ccc(Cl)cc3)cc2)oc1N1CCC(C(N)=O)CC1 the results were EBI2 block -5, CXCR6 block 2, CCR6 antag 11, APJ ag -2 and APJ antagonist 6.
